The RNAGym collection of RNA variant scans (doi:10.1126/science.aae0568)
Variants at the floor of the assay were thinned out.

B1: tRNA (parent)
chain: GUUCCGUUGGCGUAAUGGUAACGCGUCUCCCUCCUAAGGAGAAGACUGCGGGUUCGAGUCCCGUACGGAACG

Variants of: B1
Assay: yeast fitness relative to wild type (ratio to wild type); higher = fitter; tRNA-Arg(CCU), competitive growth, 37 C, YPD
Procedure, shortened: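 Changes in genotype frequencies gave Darwinian fitness relative to wild type. Frequencies were read by 100-nucleotide paired-end sequencing of gene amplicons before and after pooled Saccharomyces cerevisiae strains, carrying tRNA-Arg(CCU) gene variants at the native locus, were competed in YPD at 37°C for 24 hours in six replicates. A genotype was kept only with ≥ 100 starting reads, and estimates < 0.5 were set to 0.5.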

Row | Variant | yeast fitness
1 | U3G U16C G39C A45C C49G | ≤ 0.5
2 | C5U U8C | 1.07
3 | G23C C55G G67A | 0.526
4 | U13A G38C A69C | 0.524
5 | G23C G48A | 0.668
6 | U26C G52A A70C | ≤ 0.5
7 | U3A C46U G48A | 0.695
8 | C29G C31U A43C G44C G68C | ≤ 0.5
9 | C30G C31U U59A | 0.563
10 | U3G G18A G25A C29A | ≤ 0.5
11 | C30U G38C G58A C61A | ≤ 0.5
12 | C5A A42C G63A | ≤ 0.5
13 | C30U A57G C60G | ≤ 0.5
14 | G25A A40G C55G | ≤ 0.5
15 | G12C A20U A45U G50A G51A | ≤ 0.5
16 | A14C C49G G63C | 0.592
17 | C5G G12A A36U A42U U59C | ≤ 0.5
18 | A15C U35C | 0.578
19 | G10C C11U C29G C55U | 0.556
20 | C11G C31U C33A C66U | ≤ 0.5
21 | C5U A36G G52C | ≤ 0.5
22 | U2G A14C A42C C49U A65G A70U | 0.533
23 | C5G U28G G38C C62G C66U | ≤ 0.5
24 | C11U G23A C60G C62A | ≤ 0.5

Row | Variant | yeast fitness
25 | C11G C66G G68C | ≤ 0.5
26 | C22G C24A G38A A57G | ≤ 0.5
27 | A36G A42U A57U | ≤ 0.5
28 | U3C C60G G67C | ≤ 0.5
29 | G23A U32C | 0.628
30 | U32A A36C C60G | ≤ 0.5
31 | C5U C55A C61G | ≤ 0.5
32 | G18C G67U | 0.632
33 | C27G C49U A65U A70G | ≤ 0.5
34 | A15C G50C U64C | 0.545
35 | C5G U59A A65G | 0.667
36 | A15C C55A A65C | ≤ 0.5
37 | C11A U19A G52A | ≤ 0.5
38 | C11U C46A A65U | 0.682
39 | C31G U47G C49G C60U C62G | ≤ 0.5
40 | A15C A42C C55G A70G | 0.72
41 | G6C U8C G25A C34U A43U | ≤ 0.5
42 | U8G C22A C27U A40U | ≤ 0.5
43 | G17A A21C C31U | ≤ 0.5
44 | G23A C30U C55U G67C | ≤ 0.5
45 | C24U C29G C60U C66U | ≤ 0.5
46 | G9A A42G C49A G58A | ≤ 0.5
47 | U2G G58A | 1.16
48 | G9A C31A | 0.862

Row | Variant | yeast fitness
49 | G10A U35A G56A A65G C66U | ≤ 0.5
50 | U16A U28A C46G C49A A69U | ≤ 0.5
51 | C31A U32C | 0.766
52 | A14G C27U | 0.974
53 | U13C C60U | 0.725
54 | U2C A37G G38C C49U G52C A57C A65C | ≤ 0.5
55 | C5U A15C G18A U35C A42G C49A | 0.586
56 | U3G C5G G10A C30A C31G U47G C49A C60U G67A | ≤ 0.5
57 | G17C U26G G39C A40U C61U | ≤ 0.5
58 | U19A A45G A57C | ≤ 0.5
59 | A37G G68A A69G | ≤ 0.5
60 | C34U G48C C66U | 0.635
61 | G9C A14U C62G | ≤ 0.5
62 | G12A A42C C55U | ≤ 0.5
63 | U8G A45U | 0.648
64 | U3A C4A U8C C29G C33G A42G G48A | ≤ 0.5
65 | G10A A21G G67C | 0.617
66 | C5A G51A C61G | ≤ 0.5
67 | C5U U64A | 0.933
68 | U19A C34G A37U C49G | ≤ 0.5
69 | C4U A36G G44C | 0.765
70 | U2A C11G C30A A57G | ≤ 0.5
71 | C55A G68U A69U | ≤ 0.5
72 | U2A A37G C55U | ≤ 0.5

Row | Variant | yeast fitness
73 | C5U C55A C62A | ≤ 0.5
74 | A14G C34U A40G | 0.541
75 | A45U U64G | 0.721
76 | C4U G18C C24U C61G | ≤ 0.5
77 | C27G A43U U53C | ≤ 0.5
78 | A36C U47A G48C U54G C62U | ≤ 0.5
79 | G9C A36C A37G U64C | ≤ 0.5
80 | G9A U28C A70G | 0.673
81 | C31U A40U A70U | 0.7
82 | U3A G17A C22U A43C A69C | ≤ 0.5
83 | C5U U8C C11G A15U A36U G38A C61U A70U | 0.564
84 | C11G G12C A20C C24G G39C C60A | ≤ 0.5
85 | G23C A45C | 0.554
86 | U16G C22G C34G G50C A69U | 0.528
87 | U2G C31G A42G A57U | ≤ 0.5
88 | A42U A45C C55U A69C | ≤ 0.5
89 | C22G C31A A45U | 0.621
90 | C11G A21U A36U | ≤ 0.5
91 | U3A A21C C24G C61U | ≤ 0.5
92 | C4U G6A C62G | 0.54
93 | U7A C22A G52A G58A | ≤ 0.5
94 | C5G U26A A36C | ≤ 0.5
95 | C4U A37C G48C G50C | ≤ 0.5
96 | G18C C22A A45C C46U A65C | ≤ 0.5

Row | Variant | yeast fitness
97 | G18A G52C G67U A69U | ≤ 0.5
98 | U8C C27U C66U A69U | ≤ 0.5
99 | A57C G58C | 0.77
100 | C11A U13A A42U C55A | ≤ 0.5
101 | A37U G44A A69C | ≤ 0.5
102 | A15G C22G G23C A43C G50C A70U | ≤ 0.5
103 | C5G G38C A69U | ≤ 0.5
104 | A43G G52A A69U A70C | ≤ 0.5
105 | U7C G10C C49U A65G | ≤ 0.5
106 | U13A C49G | 1.01
107 | G41C U47A | 0.654
108 | U3C C22U | 0.824
109 | C30G C31G C33G A37C | ≤ 0.5
110 | U3A U19A A57G | 0.751
111 | U3A A70C | 0.988
112 | C4A C49A G58A | ≤ 0.5
113 | G17C G25C C29G A36U G39A | ≤ 0.5
114 | C46U C61G A69U | 0.627
115 | G6A U7A G38C | 0.603
116 | G10A C11A A15C C24A | ≤ 0.5
117 | C11A C49U | 0.658
118 | G12A A15U G63A | 0.601
119 | C4G A43G | 0.729
120 | A43G G51A G58A | 0.58

Row | Variant | yeast fitness
121 | U3C G44C A70C | 0.602
122 | A43U A65C G68U | 0.527
123 | G10A G44C G63C | ≤ 0.5
124 | C46U U54C A70U | 0.804
125 | C29A U32C A42U C66A A69C | ≤ 0.5
126 | C11A U16C G18C A45C A57C G67A G68C | ≤ 0.5
127 | C11U G48A U54C | 0.677
128 | U7A C30A A70U | 0.601
129 | G9C C31G A40C C66U | ≤ 0.5
130 | G10C G12C C24U C29G G68C | ≤ 0.5
131 | G25C C30G U32G A42C C49U | 0.543
132 | U2G C30G G39C | 0.551
133 | A15G U16C C29G G41A | 0.599
134 | C33G U54C | 0.519
135 | U7A G9C G17C G48A G67A | ≤ 0.5
136 | C22U C61G | 0.586
137 | C11U C22G A37C A42G G44A | ≤ 0.5
138 | G23A C49A | 0.526
139 | U7A U8G C34A G58C C62A A69C | ≤ 0.5
140 | C4U U53C | 0.869
141 | G23A G39C A40U G68A | ≤ 0.5
142 | G10C U13C U53C | 0.512
143 | A21G C30G G67U | ≤ 0.5
144 | U2G C31G | 1.02

Row | Variant | yeast fitness
145 | C5U U7A U28A | 0.573
146 | U7A A40U A43C | 0.656
147 | C11U C46U G52C U59C C66U | ≤ 0.5
148 | U32C A43U | 0.921
149 | U7A C30U C66U | ≤ 0.5
150 | C30G C46U C49G U64A | ≤ 0.5
151 | C4G U7G G12C A20U C34A G41C A45C U47A C55A | ≤ 0.5
152 | C5A G12A C24U C29U C30A | ≤ 0.5
153 | A14C C62G A70G | 0.632
154 | C34A A37U U54C | 0.542
155 | G48C A57G A69U | 0.562
156 | A14C U32G G39C | ≤ 0.5
157 | G10A G51A | 0.691
158 | C31U G67A | 0.97
159 | C34U A37U C46A G51A A65U | ≤ 0.5
160 | A14U G18C G25A A70G | ≤ 0.5
161 | G12C U28A G56A A57C | ≤ 0.5
162 | C31A C46U A70C | 0.62
163 | U19A C29A | 0.712
164 | U53C A65U C66U | ≤ 0.5
165 | G9C A20U U28A A42U G48A | ≤ 0.5
166 | C29G A70U | 0.682
167 | G9A G25C C62U | 0.712
